For this assay, the species on record is Rattus norvegicus. In words: Antinidatory effect was measured in rat relative to that of prostaglandin F2 alpha. Type of assay: functional. In outline: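 Mated Wistar female rats (9 weeks, 180–200 g); sperm in vaginal smear marked day 0. Analogues in 10% EtOH–0.4% Tween 80 in saline (1 mg/mL stock, diluted with saline), given sc twice daily on days 3–5 at three to eight doses, 5–20 rats per dose. Killed day 11; no implantation site = effective. ED50 by Litchfield-Wilcoxon, expressed relative to PGF2α.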
`COC(=O)CCC/C=C\C[C@@H]1[C@@H](/C=C/[C@@H](O)CC(=O)c2cccc(Cl)c2)[C@H](O)C[C@@H]1O` displayed an Activity of 10.
For the compound `COC(=O)CCC/C=C\C[C@@H]1[C@@H](/C=C/[C@@H](O)C2(Sc3ccccc3)CC2)[C@H](O)C[C@@H]1O`, the Activity is less than 2.
The figure for `COC(=O)CCC/C=C\C[C@@H]1[C@@H](/C=C/[C@@H](O)CC(=O)c2ccc(Cl)cc2)[C@H](O)C[C@@H]1O` is 8; for `COC(=O)CCC/C=C\C[C@@H]1[C@@H](/C=C/[C@@H](O)C#COc2ccccc2)[C@H](O)C[C@@H]1O` it is less than 2; for `COC(=O)CCC/C=C\C[C@@H]1[C@@H](/C=C/[C@@H](O)C2C=Cc3ccccc32)[C@H](O)C[C@@H]1O` (stereo partly specified) it is less than 5.
The figure for `COC(=O)CCC/C=C\C[C@@H]1[C@@H](/C=C/[C@@H](O)c2ccccc2OC)[C@H](O)C[C@@H]1O` is less than 2; for `COC(=O)CCC/C=C\C[C@@H]1[C@@H](/C=C/[C@@H](O)C(Oc2ccccc2)C(=O)OC)[C@H](O)C[C@@H]1O` (stereo partly specified) it is less than 4.
The figure for `COC(=O)CCC/C=C\C[C@@H]1[C@@H](/C=C/[C@@H](O)C[Si](C)(C)c2ccccc2)[C@H](O)C[C@@H]1O` is less than 1.
Compound `COC(=O)CCC/C=C\C[C@@H]1[C@@H](/C=C/[C@@H](O)c2cc3ccccc3s2)[C@H](O)C[C@@H]1O` came in with an Activity of 40.
To `COC(=O)CCC/C=C\C[C@@H]1[C@@H](/C=C/[C@@H](O)C#Cc2ccccc2)[C@H](O)C[C@@H]1O` belongs 40.
For `COC(=O)CCC/C=C\C[C@@H]1[C@@H](/C=C/[C@@H](O)c2cc3ccccc3o2)[C@H](O)C[C@@H]1O`, the Activity was determined as 100.
To `COC(=O)CCC/C=C\C[C@@H]1[C@@H](/C=C/[C@@H](O)CSC2=CCCCC2)[C@H](O)C[C@@H]1O` belongs 10; to `COC(=O)CCC/C=C\C[C@@H]1[C@@H](/C=C/[C@@H](O)CC(=O)Oc2ccccc2)[C@H](O)C[C@@H]1O`, less than 1; to `COC(=O)CCC/C=C\C[C@@H]1[C@@H](/C=C/[C@@H](O)C#Cc2cccc(Cl)c2)[C@H](O)C[C@@H]1O`, 40.
The figure for `COC(=O)CCC/C=C\C[C@@H]1[C@@H](/C=C/[C@@H](O)CC(=O)c2ccccc2)[C@H](O)C[C@@H]1O` is 40; for `COC(=O)CCC/C=C\C[C@@H]1[C@@H](/C=C/[C@@H](O)C#Cc2ccc(Cl)cc2)[C@H](O)C[C@@H]1O` it is 1.

The record behind these values is ChEMBL document CHEMBL1121630, “Prostaglandin analogues possessing antinidatory effects. 1. Modification of the omega chain” (1980).
